Here are results for one protein from ChEMBL document CHEMBL1124804, “Substituted vitamin K epoxide analogues. New competitive inhibitors and substrates of vitamin K1 epoxide reductase” (J Med Chem, 1990).

Substrate in series [1]: C/C(=C\C(O)C12OC1(C)C(=O)c1ccccc1C2=O)CCCC(C)CCCC(C)CCCC(C)C
Kind of series: (§1) Km value at Vitamin K epoxide reductase. In short, it runs like this: (§2)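 Analogues served as alternative substrates in place of vitamin K1 epoxide for beef liver microsomal reductase (0.02% Emulgen 911, DTT), at 10–100 μM (12 levels). Km and Vmax came from rates of quinone product formation, not from substrate consumption. They were reported only where the quinone product was stable to DTT.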

Substrate in series [2]: C/C(=C\CC12OC1(C)C(=O)c1ccccc1C2=O)CCCC(C)CCCC(C)CCCC(C)C
Described as §1. In short, it runs like this: as §2

Substrate in series [3]: C/C(=C\CC12OC1(CF)C(=O)c1ccccc1C2=O)CCCC(C)CCCC(C)CCCC(C)C
The description is as §1. In short, it runs like this:
as §2

Substrate in series [4]: C/C(=C\CC12OC1(CO)C(=O)c1ccccc1C2=O)CCCC(C)CCCC(C)CCCC(C)C
Described as §1. In short, it runs like this:
as §2

Substrate in series [5]: CC(C)CCCC(C)CCCC(C)CCCC(C)/C=C/C12OC1(C)C(=O)c1ccccc1C2=O
The description is as §1. In short, it runs like this: as §2

Substrate in series [6]: CC(C)CCCC(C)CCCC(C)CCCC(C)CC(O)C12OC1(C)C(=O)c1ccccc1C2=O
Described as §1. An outline of the steps:
as §2

Substrate in series [7]: CC(C)CCCC(C)CCCC(C)CCCC(C)CCC12OC1(C)C(=O)c1ccccc1C2=O
The description is as §1. An outline of the steps: as §2

Substrate in series [8]: C/C(=C\C(O)C12OC1(C)C(=O)c1ccccc1C2=O)CCCC(C)CCCC(C)CCCC(C)C
Kind of series: (§3) Vmax value at Vitamin K epoxide reductase. An outline of the steps: as §2

Substrate in series [9]: C/C(=C\CC12OC1(C)C(=O)c1ccccc1C2=O)CCCC(C)CCCC(C)CCCC(C)C
The description is as §3. An outline of the steps: as §2

Substrate in series [10]: C/C(=C\CC12OC1(CF)C(=O)c1ccccc1C2=O)CCCC(C)CCCC(C)CCCC(C)C
The series is described as §3. An outline of the steps: as §2

Substrate in series [11]: C/C(=C\CC12OC1(CO)C(=O)c1ccccc1C2=O)CCCC(C)CCCC(C)CCCC(C)C
Described as §3. In short, it runs like this:
as §2

Substrate in series [12]: CC(C)CCCC(C)CCCC(C)CCCC(C)/C=C/C12OC1(C)C(=O)c1ccccc1C2=O
The series is described as §3. In short, it runs like this:
as §2

Substrate in series [13]: CC(C)CCCC(C)CCCC(C)CCCC(C)CC(O)C12OC1(C)C(=O)c1ccccc1C2=O
The series is described as §3. An outline of the steps: as §2

Substrate in series [14]: CC(C)CCCC(C)CCCC(C)CCCC(C)CCC12OC1(C)C(=O)c1ccccc1C2=O
The description is as §3. In short, it runs like this:
as §2

B1: Vitamin K epoxide reductase complex subunit 1 (Bos taurus), Q6B4J2 (protein)
chain: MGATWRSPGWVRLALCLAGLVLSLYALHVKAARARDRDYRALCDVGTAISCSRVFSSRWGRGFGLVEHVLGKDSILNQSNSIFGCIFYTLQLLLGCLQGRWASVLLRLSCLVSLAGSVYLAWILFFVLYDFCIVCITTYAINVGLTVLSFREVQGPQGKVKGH
On to B1, for which the Km in [1] was found to be 25 µM; in series [2], 18 µM; in series [3] it was 20 µM; in [4], 10 µM; in [5] it was 68 µM; in series [6] it was 34 µM. Besides, the Km in series [7] came to 30 µM. Also, the maximal velocity (Vmax) in series [8] worked out at 2.4 pmol/s/mg; in [9], 2.9 pmol/s/mg; in [10], 4 pmol/s/mg; in [11] it was 3.4 pmol/s/mg; in series [12], 2 pmol/s/mg; in series [13], 1.6 pmol/s/mg. The Vmax in series [14] came out at 2.1 pmol/s/mg.
